Here are results for 29 compounds from ChEMBL document CHEMBL3612025, “Synthesis and biological evaluation of novel aromatic-heterocyclic biphenyls as potent anti-leukemia agents” (Eur J Med Chem, 2015).

One assay addresses Bcr/Abl fusion protein (Homo sapiens, UniProt P00519). Description: Inhibition of Bcr-Abl (unknown origin) after 60 mins by luminescent kinase assay. In kind it is protein assay.
Assay [1] has as its system K562. The assay can be described thus: Antiproliferative activity against human K562 cells after 48 hrs by MTT assay. The format is functional, cell-based. Conditions: K562, 48 h. The method in brief:
(§1)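 Human CML K562 line grown in RPMI-1640 with 10% FBS, penicillin G and streptomycin (100 units/ml each) at 37°C, 5% CO2. 2000 cells/well were seeded and compounds were added at four concentrations 48 h later, in triplicate. After 48 h exposure, MTT (5 mg/ml) was added for 4 h. Formazan was dissolved in DMSO and read at 490 nm. IC50 is the mean of three experiments.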
Background: Tetrazolium assays rely on reduction of a dye to a coloured formazan, in cell work by metabolically active cells.

Assay [2] concerns K562. Description: Antiproliferative activity against imatinib-resistant human K562 cells after 48 hrs by MTT assay. The format is functional, cell-based. Conditions: K562, 48 h. The method in brief:
as §1

Sequence of Bcr/Abl fusion protein (P00519 whole entry, the tested form may be a part): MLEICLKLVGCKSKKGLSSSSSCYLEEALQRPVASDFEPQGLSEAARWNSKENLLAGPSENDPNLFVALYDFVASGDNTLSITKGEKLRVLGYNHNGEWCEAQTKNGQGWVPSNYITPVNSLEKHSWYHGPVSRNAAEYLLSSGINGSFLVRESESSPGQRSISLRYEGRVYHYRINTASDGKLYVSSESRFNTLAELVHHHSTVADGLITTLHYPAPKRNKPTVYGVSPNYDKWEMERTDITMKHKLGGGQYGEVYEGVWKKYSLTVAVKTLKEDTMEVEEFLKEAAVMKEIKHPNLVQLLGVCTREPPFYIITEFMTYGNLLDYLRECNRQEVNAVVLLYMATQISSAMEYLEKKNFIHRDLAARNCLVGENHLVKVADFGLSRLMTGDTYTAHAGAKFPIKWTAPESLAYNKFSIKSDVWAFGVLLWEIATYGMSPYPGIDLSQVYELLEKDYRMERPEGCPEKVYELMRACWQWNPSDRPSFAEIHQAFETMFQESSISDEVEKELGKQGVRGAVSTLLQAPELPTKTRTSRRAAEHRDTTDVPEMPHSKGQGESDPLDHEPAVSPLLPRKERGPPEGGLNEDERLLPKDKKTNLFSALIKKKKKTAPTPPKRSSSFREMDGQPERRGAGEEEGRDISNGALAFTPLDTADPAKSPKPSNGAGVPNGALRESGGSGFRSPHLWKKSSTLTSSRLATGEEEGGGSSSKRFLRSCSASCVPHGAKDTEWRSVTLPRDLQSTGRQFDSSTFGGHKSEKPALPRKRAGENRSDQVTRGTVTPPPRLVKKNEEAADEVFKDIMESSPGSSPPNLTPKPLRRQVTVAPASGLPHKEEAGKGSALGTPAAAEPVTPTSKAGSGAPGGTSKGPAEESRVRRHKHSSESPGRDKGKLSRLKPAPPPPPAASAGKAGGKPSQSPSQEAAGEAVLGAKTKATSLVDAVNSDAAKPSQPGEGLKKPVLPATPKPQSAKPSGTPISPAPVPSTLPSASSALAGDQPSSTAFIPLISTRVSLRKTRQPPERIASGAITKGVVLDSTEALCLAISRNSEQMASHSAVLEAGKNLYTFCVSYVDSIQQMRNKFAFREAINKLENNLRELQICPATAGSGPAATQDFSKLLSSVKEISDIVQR
Sequence of Bcr/Abl fusion protein (P11274 whole entry, further chain, the tested form may be a part): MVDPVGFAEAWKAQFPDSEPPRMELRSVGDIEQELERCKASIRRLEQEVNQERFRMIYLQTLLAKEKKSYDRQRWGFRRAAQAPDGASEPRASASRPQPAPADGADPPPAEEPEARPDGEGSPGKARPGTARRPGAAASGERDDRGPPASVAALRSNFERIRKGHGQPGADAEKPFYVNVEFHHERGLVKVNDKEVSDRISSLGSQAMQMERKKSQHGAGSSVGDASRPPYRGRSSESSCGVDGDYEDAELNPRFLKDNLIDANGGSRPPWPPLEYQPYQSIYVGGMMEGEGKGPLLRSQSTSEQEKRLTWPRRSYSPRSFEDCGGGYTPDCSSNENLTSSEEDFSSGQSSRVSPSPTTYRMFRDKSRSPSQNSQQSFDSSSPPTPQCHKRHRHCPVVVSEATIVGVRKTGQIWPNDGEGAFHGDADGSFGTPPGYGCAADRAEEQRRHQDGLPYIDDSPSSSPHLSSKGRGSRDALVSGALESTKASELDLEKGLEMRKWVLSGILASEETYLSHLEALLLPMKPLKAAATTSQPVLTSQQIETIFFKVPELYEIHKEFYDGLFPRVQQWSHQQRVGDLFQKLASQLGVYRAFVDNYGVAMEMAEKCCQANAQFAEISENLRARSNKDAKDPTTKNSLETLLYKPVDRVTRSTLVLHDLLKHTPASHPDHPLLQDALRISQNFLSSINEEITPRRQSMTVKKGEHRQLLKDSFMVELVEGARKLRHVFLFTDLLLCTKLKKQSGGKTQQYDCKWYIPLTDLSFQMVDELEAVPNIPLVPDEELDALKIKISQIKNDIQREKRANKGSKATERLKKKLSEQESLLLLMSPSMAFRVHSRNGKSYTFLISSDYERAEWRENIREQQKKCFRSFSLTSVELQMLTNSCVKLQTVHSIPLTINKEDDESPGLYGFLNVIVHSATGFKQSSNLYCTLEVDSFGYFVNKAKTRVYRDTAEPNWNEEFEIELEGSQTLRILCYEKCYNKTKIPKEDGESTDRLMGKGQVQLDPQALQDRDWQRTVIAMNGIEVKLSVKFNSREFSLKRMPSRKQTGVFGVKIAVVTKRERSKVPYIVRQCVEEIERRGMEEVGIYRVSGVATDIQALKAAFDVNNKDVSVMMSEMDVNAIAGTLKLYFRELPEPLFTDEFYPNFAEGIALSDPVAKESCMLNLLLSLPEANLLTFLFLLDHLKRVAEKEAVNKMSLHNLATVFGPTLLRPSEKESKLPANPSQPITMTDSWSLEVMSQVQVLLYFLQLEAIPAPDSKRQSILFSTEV

Turning to `Cc1ccnc(-c2ccc(C(=O)N3CCN(C(=O)c4cccc(F)c4)CC3)cc2)c1`, the IC50 is 63.3 µM against Bcr/Abl fusion protein, 74.2 µM in the assay on K562 [1] and over 1000 µM with K562 [2].
As to `Cc1ccnc(-c2ccc(C(=O)N3CCN(C(=O)c4cccc(C(F)(F)F)c4)CC3)cc2)c1`, the IC50 is 0.112 µM on Bcr/Abl fusion protein, 41.6 µM in the assay with K562 [1] and 947 µM with K562 [2].
On the same counts, the results for `COc1cccc(C(=O)N2CCN(C(=O)c3ccc(-c4ccc(C)nc4)cc3)CC2)c1` are 0.143 µM, 261 µM and 304 µM.
Regarding `Cc1ccnc(-c2ccc(C(=O)N3CCN(C(=O)c4ccc(C(C)(C)C)cc4)CC3)cc2)c1`, the IC50 at Bcr/Abl fusion protein is over 500 µM; in the assay with K562 [1] it was 58.3 µM.
Take `O=C(c1ccc(-c2nccs2)cc1)N1CCN(C(=O)c2cccc(F)c2)CC1`: the half-inhibitory concentration (IC50) was 444 µM on Bcr/Abl fusion protein and over 500 µM in the assay with K562 [1].
On to `COc1cccc(C(=O)N2CCN(C(=O)c3ccc(-c4cccnc4)cc3)CC2)c1`, for which the half-maximal inhibitory concentration (IC50) against Bcr/Abl fusion protein was 60.7 µM; in the assay on K562 [1], 140 µM.
On the same counts, the results for `Cc1ccc(-c2ccc(C(=O)N3CCN(C(=O)c4cccc(F)c4)CC3)cc2)cn1` are over 500 µM and 64.5 µM.
For `O=C(c1ccc(-c2nccs2)cc1)N1CCN(C(=O)c2ccc(Cl)cc2Cl)CC1` the same measures were over 500 µM and over 500 µM.
Regarding `Cc1ccc(NC(=O)c2ccc(CN3CCN(C)CC3)cc2)cc1Nc1nccc(-c2cccnc2)n1` [IMATINIB], the half-maximal inhibitory concentration (IC50) worked out at 1.16 µM with K562 [1] and 15.7 µM with K562 [2].
In the case of `CN(C)c1cccc(C(=O)N2CCN(C(=O)c3ccc(-c4nccs4)cc3)CC2)c1`, the IC50 on Bcr/Abl fusion protein came to 1.84 µM; in the assay on K562 [1], 117 µM.
For `COc1cccc(C(=O)N2CCN(C(=O)c3ccc(-c4cccs4)cc3)CC2)c1` the same measures were 89.7 µM and 152 µM.
For `O=C(c1ccc(-c2ccccn2)cc1)N1CCN(C(=O)c2cccc(C(F)(F)F)c2)CC1` the same measures were over 500 µM and over 500 µM.
For `CN(C)c1cccc(C(=O)N2CCN(C(=O)c3ccc(-c4ccccn4)cc3)CC2)c1` the same measures were 45.6 µM and 29.7 µM.
Regarding `Cc1ccc(-c2ccc(C(=O)N3CCN(C(=O)c4cccc(C(F)(F)F)c4)CC3)cc2)cn1`, in the assay with K562 [1], half-maximal inhibition (IC50) was put at 47.1 µM.
On the same count and under the same terms, under `CN(C)c1cccc(C(=O)N2CCN(C(=O)c3ccc(-c4cccnc4)cc3)CC2)c1` stands over 500 µM; under `O=C(c1ccc(-c2cccs2)cc1)N1CCN(C(=O)c2ccc(Cl)cc2Cl)CC1`, 30.5 µM.
For `COc1cccc(C(=O)N2CCN(C(=O)c3ccc(-c4cc(C)ccn4)cc3)CC2)c1`, the half-maximal inhibitory concentration (IC50) against Bcr/Abl fusion protein was determined as 0.94 µM; in the assay on K562 [1], 76.1 µM; in the assay on K562 [2] it was 494 µM.
For the compound `Cc1ccnc(-c2ccc(C(=O)N3CCN(C(=O)c4cccc(N(C)C)c4)CC3)cc2)c1`, the IC50 against Bcr/Abl fusion protein amounted to 19.1 µM; with K562 [1] it was 31.4 µM.
For `CC(C)(C)c1ccc(C(=O)N2CCN(C(=O)c3ccc(-c4ccccn4)cc3)CC2)cc1` the same measures were 1.16 µM and 178 µM.
`O=C(c1ccc(-c2ccccn2)cc1)N1CCN(C(=O)c2cccc(F)c2)CC1` came in with an IC50 with K562 [1] of over 500 µM.
As for `O=C(c1ccc(Br)cc1)N1CCN(C(=O)c2ccc(-c3cccs3)cc2)CC1`, the IC50 against Bcr/Abl fusion protein was found to be 0.073 µM; with K562 [1], 29.9 µM; in the assay with K562 [2], 86.3 µM.
As to `Cc1ccc(-c2ccc(C(=O)N3CCN(C(=O)c4cccc(N(C)C)c4)CC3)cc2)cn1`, the figures for the IC50 against Bcr/Abl fusion protein and with K562 [1] were over 500 µM and 110 µM, respectively.
On the same counts, the results for `CN(C)c1cccc(C(=O)N2CCN(C(=O)c3ccc(-c4cccs4)cc3)CC2)c1` are 0.321 µM and 96.7 µM.
The compound `O=C(c1ccc(-c2cccnc2)cc1)N1CCN(C(=O)c2cccc(C(F)(F)F)c2)CC1` registered a half-inhibitory concentration (IC50) in the assay on K562 [1] of 346 µM.
Consider `O=C(c1ccc(Br)cc1)N1CCN(C(=O)c2ccc(-c3nccs3)cc2)CC1`, for which the concentration for half-maximal inhibition (IC50) on Bcr/Abl fusion protein is 0.421 µM; in the assay with K562 [1], over 500 µM.
On to `O=C(c1ccc(-c2cccnc2)cc1)N1CCN(C(=O)c2cccc(F)c2)CC1`, for which the IC50 was found to be 0.276 µM against Bcr/Abl fusion protein, 63.4 µM in the assay with K562 [1] and 81.6 µM in the assay on K562 [2].
For `COc1cccc(C(=O)N2CCN(C(=O)c3ccc(-c4ccccn4)cc3)CC2)c1` the same measures were 0.066 µM, 12.5 µM and 57.3 µM.
For `COc1cccc(C(=O)N2CCN(C(=O)c3ccc(-c4nccs4)cc3)CC2)c1` the same measures were 0.016 µM, 271 µM and 492 µM.
On to `O=C(c1ccc(-c2cccs2)cc1)N1CCN(C(=O)c2cccc(F)c2)CC1`, for which the IC50 at Bcr/Abl fusion protein was 5.05 µM; with K562 [1], 13.5 µM.

A word on the IC50: it is the concentration that gives 50% inhibition. A lower IC50 goes with greater potency in that assay.
